# Reference: ChEMBL document CHEMBL4622985, “Design, Synthesis, and Pharmacological Characterization of Heterobivalent Ligands for the Putative 5-HT2A/mGlu2 Receptor Complex” (J Med Chem, 2020)
# Legend:
# [1] = target: T1, 5-hydroxytryptamine receptor 2A/Metabotropic glutamate receptor 2 (Homo sapiens, UniProt P28223+Q14416); experiment: Positive modulator activity at human 5HT2A/mGlu2 receptor expressed in HEK293 cells co-expressing Gqo5 assessed as increase in intracellular Ca2+ mobilization incubated for 1 hr by Fluo-4 dye based fluorescence assay 5HT2A_HUMAN/GRM2_HUMAN P28223/Q14416; format: functional, cell-based
# T1 sequence (P28223 whole entry): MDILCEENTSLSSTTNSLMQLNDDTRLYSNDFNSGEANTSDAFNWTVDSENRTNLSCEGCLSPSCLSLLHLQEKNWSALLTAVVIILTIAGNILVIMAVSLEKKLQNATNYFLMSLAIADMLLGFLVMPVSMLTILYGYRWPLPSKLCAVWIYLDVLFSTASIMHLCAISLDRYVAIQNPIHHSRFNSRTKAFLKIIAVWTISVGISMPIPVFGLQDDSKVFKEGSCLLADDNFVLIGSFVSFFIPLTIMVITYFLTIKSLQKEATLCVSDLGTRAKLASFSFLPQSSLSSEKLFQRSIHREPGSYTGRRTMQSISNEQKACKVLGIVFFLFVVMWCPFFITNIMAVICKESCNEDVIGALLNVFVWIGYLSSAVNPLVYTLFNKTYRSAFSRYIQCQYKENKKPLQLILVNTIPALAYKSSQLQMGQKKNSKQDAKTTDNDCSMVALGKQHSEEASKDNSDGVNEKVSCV
# T1 sequence (Q14416 whole entry): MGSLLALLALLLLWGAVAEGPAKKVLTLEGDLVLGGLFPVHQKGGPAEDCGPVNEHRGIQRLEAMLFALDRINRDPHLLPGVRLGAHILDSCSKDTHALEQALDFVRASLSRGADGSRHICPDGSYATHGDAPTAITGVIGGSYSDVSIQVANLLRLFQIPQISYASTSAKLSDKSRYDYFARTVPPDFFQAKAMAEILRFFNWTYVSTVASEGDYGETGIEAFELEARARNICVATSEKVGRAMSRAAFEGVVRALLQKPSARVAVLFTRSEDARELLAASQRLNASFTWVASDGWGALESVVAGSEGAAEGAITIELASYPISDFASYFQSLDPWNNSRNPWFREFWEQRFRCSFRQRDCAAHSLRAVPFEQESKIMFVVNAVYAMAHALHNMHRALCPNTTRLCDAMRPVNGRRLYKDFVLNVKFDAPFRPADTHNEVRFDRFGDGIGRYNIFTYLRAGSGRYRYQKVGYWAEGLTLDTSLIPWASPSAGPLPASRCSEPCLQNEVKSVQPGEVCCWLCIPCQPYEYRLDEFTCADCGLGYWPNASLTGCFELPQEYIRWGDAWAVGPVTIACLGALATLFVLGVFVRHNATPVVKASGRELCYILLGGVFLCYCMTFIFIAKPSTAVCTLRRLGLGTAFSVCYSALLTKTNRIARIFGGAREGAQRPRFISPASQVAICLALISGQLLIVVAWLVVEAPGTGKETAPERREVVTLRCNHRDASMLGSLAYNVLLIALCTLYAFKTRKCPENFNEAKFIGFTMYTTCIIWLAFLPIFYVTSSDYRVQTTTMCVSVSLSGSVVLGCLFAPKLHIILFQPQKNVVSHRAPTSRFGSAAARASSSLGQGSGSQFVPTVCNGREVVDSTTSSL
# [2] = target: T2, Metabotropic glutamate receptor 2 (Homo sapiens, UniProt Q14416); experiment: Agonist activity at human mGlu2 receptor expressed in HEK293 cells co-expressing Gqo5 assessed as increase in intracellular Ca2+ mobilization incubated for 1 hr by Fluo-4 dye based fluorescence assay; format: functional, cell-based
# T2 sequence (Q14416 whole entry): as above
# [3] = target: T1, 5-hydroxytryptamine receptor 2A/Metabotropic glutamate receptor 2; experiment: Agonist activity at human 5HT2A/mGlu2 receptor expressed in HEK293 cells co-expressing Gqo5 assessed as increase in intracellular Ca2+ mobilization incubated for 1 hr by Fluo-4 dye based fluorescence assay; format: functional, cell-based
# [4] = target: T2, Metabotropic glutamate receptor 2; experiment: Positive modulator activity at human mGlu2 receptor expressed in HEK293 cells co-expressing Gqo5 assessed as increase in intracellular Ca2+ mobilization incubated for 1 hr in presence of EC20 glutamate by Fluo-4 dye based fluorescence assay; format: functional, cell-based
# [5] = target: T1, 5-hydroxytryptamine receptor 2A/Metabotropic glutamate receptor 2; experiment: Antagonist activity at human 5HT2A/mGlu2 receptor expressed in HEK293 cells assessed as inhibition of 5HT-induced intracellular Ca2+ mobilization incubated for 1 hr by Fluo-4 dye based fluorescence assay 5HT2A_HUMAN/GRM2_HUMAN P28223/Q14416; format: functional, cell-based
# [6] = target: T3, 5-hydroxytryptamine receptor 2A (Homo sapiens, UniProt P28223); experiment: Antagonist activity at human 5HT2A receptor expressed in HEK293 cells assessed as inhibition of 5HT-induced intracellular Ca2+ mobilization incubated for 1 hr by Fluo-4 dye based fluorescence assay; format: functional, cell-based
# T3 sequence (P28223 whole entry): as the sequence (P28223 whole entry) above
# [7] = target: T1, 5-hydroxytryptamine receptor 2A/Metabotropic glutamate receptor 2; experiment: Displacement of [3H]-ketanserin from human 5HT2A/mGlu2 receptor expressed in HEK293 cell membranes incubated for 2 hrs by scintillation counting method
# How it was run: (§1)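 Membranes from stable HEK293 lines were homogenized and centrifuged twice at 50.000g, 4 °C, then resuspended in 50 mM Tris-HCl, 10 mM MgCl2, 0.1 mM EDTA, pH 7.4. Competition used fixed [3H]ketanserin ~1.5 nM (1.3−1.8 nM) against varied test compound, with bound/free kept <10%. Incubation ran 2 h at rt with shaking, followed by GF/C filtration. Ki was obtained by Cheng−Prusoff using saturation KD. Three independent experiments, each in duplicate.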
# [8] = target: T1, 5-hydroxytryptamine receptor 2A/Metabotropic glutamate receptor 2; experiment: Displacement of [3H]-ketanserin from human 5HT2A/mGlu2 receptor expressed in HEK293 cell co-expressing Gqo5 membranes incubated for 2 hrs by scintillation counting method; format: cell-based; how it was run: as §1
# [9] = target: T1, 5-hydroxytryptamine receptor 2A/Metabotropic glutamate receptor 2; experiment: Antagonist activity at human 5HT2A/mGlu2 receptor expressed in HEK293 cells co-expressing Gqo5 assessed as inhibition of 5HT-induced intracellular Ca2+ mobilization incubated for 1 hr by Fluo-4 dye based fluorescence assay 5HT2A_HUMAN/GRM2_HUMAN P28223/Q14416; format: functional, cell-based
# [10] = target: T3, 5-hydroxytryptamine receptor 2A; experiment: Displacement of [3H]-ketanserin from human HT2A receptor expressed in HEK293 cell membranes incubated for 2 hrs by scintillation counting method; how it was run: as §1
# [11] = target: T1, 5-hydroxytryptamine receptor 2A/Metabotropic glutamate receptor 2; experiment: Antagonist activity at human 5HT2A/mGlu2 receptor expressed in HEK293 cells co-expressing Gqo5 assessed as inhibition of glutamate-induced intracellular Ca2+ mobilization incubated for 1 hr by Fluo-4 dye based fluorescence assay 5HT2A_HUMAN/GRM2_HUMAN P28223/Q14416; format: functional, cell-based
SMILES,EC50 [1],EC50 ([2]; read-out: EC50),EC50 ([2]; read-out: pEC50 (converted)),EC50 ([3]; read-out: EC50),EC50 ([4]; read-out: EC50),IC50 ([5]; read-out: IC50),IC50 ([6]; read-out: IC50),Ki ([7]; read-out: Ki),Ki ([8]; read-out: Ki),IC50 [9],Ki ([10]; read-out: Ki),IC50 [11],EC50 ([3]; read-out: pEC50 (converted)),EC50 ([4]; read-out: pEC50 (converted)),IC50 ([5]; read-out: pIC50 (converted)),IC50 ([6]; read-out: pIC50 (converted)),Ki ([7]; read-out: pKi (converted)),Ki ([8]; read-out: pKi (converted)),Ki ([10]; read-out: pKi (converted))
COc1ccccc1C1CCN(c2ccn3c(CC4CC4)nnc3c2Cl)CC1,19 nM,37 nM,35.5 nM,210 nM,5.2 nM,10000 nM,1300 nM,,,,,,,,,,,,
COc1c(OCCOCCOCCOCCOCCOc2ccc(C3CCN(c4ccn5c(CC6CC6)nnc5c4Cl)CC3)cc2)cccc1C(=O)C1CCN(CCc2ccc(F)cc2)CC1,,1600 nM,,10000 to 50000 nM,510 nM,1000 nM,450 nM,180 nM,320 nM,2400 nM,130 nM,1900 nM,,,,,,,
COCCOc1cccc(C(=O)C2CCN(CCc3ccc(F)cc3)CC2)c1OC,,> 50000 nM,> 50100 nM,> 50000 nM,> 50000 nM,16 nM,9.3 nM,6.5 nM,13 nM,23 nM,3 nM,29 nM,> 50100 nM,> 50100 nM,,,,,
COc1c(OCCOCCOCCOCCOc2ccc(C3CCN(c4ccn5c(CC6CC6)nnc5c4Cl)CC3)cc2)cccc1C(=O)C1CCN(CCc2ccc(F)cc2)CC1,,550 nM,,10000 to 50000 nM,330 nM,1700 nM,280 nM,100 nM,110 nM,800 nM,33 nM,990 nM,,,1550 nM,288 nM,,,
COc1c(OCCOCCOCCOCCOCCOCCOCCOCCOCCOCCOc2ccc(C3CCN(c4ccn5c(CC6CC6)nnc5c4Cl)CC3)cc2)cccc1C(=O)C1CCN(CCc2ccc(F)cc2)CC1,,1200 nM,,10000 to 50000 nM,320 nM,300 nM,300 nM,70 nM,120 nM,140 nM,79 nM,1200 nM,,,309 nM,,72.4 nM,,
COc1c(OCCOCCOCCOc2ccc(C3CCN(c4ccn5c(CC6CC6)nnc5c4Cl)CC3)cc2)cccc1C(=O)C1CCN(CCc2ccc(F)cc2)CC1,,900 nM,,10000 to 50000 nM,320 nM,7900 nM,1200 nM,840 nM,1040 nM,9900 nM,360 nM,5300 nM,,,,,,,
COc1c(OCCOCCOCCOCCOCCOCCOCCOCCOc2ccc(C3CCN(c4ccn5c(CC6CC6)nnc5c4Cl)CC3)cc2)cccc1C(=O)C1CCN(CCc2ccc(F)cc2)CC1,,1600 nM,,10000 to 50000 nM,510 nM,270 nM,410 nM,120 nM,160 nM,470 nM,110 nM,660 nM,,,,,,132 nM,120 nM

# More lines, now with the values ahead:
EC50 [1],EC50 ([2]; read-out: EC50),EC50 ([2]; read-out: pEC50 (converted)),EC50 ([3]; read-out: EC50),EC50 ([4]; read-out: EC50),IC50 ([5]; read-out: IC50),IC50 ([6]; read-out: IC50),Ki ([7]; read-out: Ki),Ki ([8]; read-out: Ki),IC50 [9],Ki ([10]; read-out: Ki),IC50 [11],EC50 ([3]; read-out: pEC50 (converted)),EC50 ([4]; read-out: pEC50 (converted)),IC50 ([5]; read-out: pIC50 (converted)),IC50 ([6]; read-out: pIC50 (converted)),Ki ([7]; read-out: pKi (converted)),Ki ([8]; read-out: pKi (converted)),Ki ([10]; read-out: pKi (converted)),SMILES
,2500 nM,,10000 to 50000 nM,480 nM,1600 nM,520 nM,170 nM,170 nM,380 nM,200 nM,700 nM,,,,,,,,COc1c(OCCOCCOCCOCCOCCOCCOCCOCCOCCOCCOCCOCCOc2ccc(C3CCN(c4ccn5c(CC6CC6)nnc5c4Cl)CC3)cc2)cccc1C(=O)C1CCN(CCc2ccc(F)cc2)CC1
,> 50000 nM,> 50100 nM,> 50000 nM,> 50000 nM,6.2 nM,0.81 nM,3 nM,8.7 nM,5.4 nM,0.52 nM,24 nM,> 50100 nM,> 50100 nM,,,,,,COc1cccc(C(=O)C2CCN(CCc3ccc(F)cc3)CC2)c1OC
,1200 nM,,10000 to 50000 nM,530 nM,510 nM,270 nM,120 nM,190 nM,420 nM,100 nM,890 nM,,,,,,,,COc1c(OCCOCCOCCOCCOCCOCCOc2ccc(C3CCN(c4ccn5c(CC6CC6)nnc5c4Cl)CC3)cc2)cccc1C(=O)C1CCN(CCc2ccc(F)cc2)CC1
,> 50000 nM,> 50100 nM,> 50000 nM,> 50000 nM,9.2 nM,11 nM,,,22 nM,,23 nM,> 50100 nM,> 50100 nM,,,,,,COc1c(O)cccc1C(=O)C1CCN(CCc2ccc(F)cc2)CC1
